In ChEMBL document CHEMBL2158000 (Bioorg Med Chem Lett, 2012) one finds IC50, Ratio IC50 and Activity data, which are given here for eleven compounds.

The target in data set [1] is T1, Amine oxidase [flavin-containing] A (Homo sapiens, UniProt P21397).
T1 sequence (P21397 whole entry): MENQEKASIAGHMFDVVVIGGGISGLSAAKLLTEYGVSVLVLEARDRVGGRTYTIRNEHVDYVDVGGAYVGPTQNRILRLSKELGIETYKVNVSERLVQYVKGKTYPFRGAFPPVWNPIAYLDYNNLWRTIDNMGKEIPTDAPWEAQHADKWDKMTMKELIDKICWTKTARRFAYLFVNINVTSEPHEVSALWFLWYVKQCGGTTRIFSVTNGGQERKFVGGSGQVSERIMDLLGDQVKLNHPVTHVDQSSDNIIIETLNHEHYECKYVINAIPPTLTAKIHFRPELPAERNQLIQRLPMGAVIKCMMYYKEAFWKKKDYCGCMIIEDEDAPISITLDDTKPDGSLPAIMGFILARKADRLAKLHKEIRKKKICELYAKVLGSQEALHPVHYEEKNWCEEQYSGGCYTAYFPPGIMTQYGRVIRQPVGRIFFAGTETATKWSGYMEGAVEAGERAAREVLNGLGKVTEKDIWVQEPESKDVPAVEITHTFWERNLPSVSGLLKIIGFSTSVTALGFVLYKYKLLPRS
The data set can be described thus: Inhibition of human recombinant MAOA using kynuramine as substrate assessed as formation of 4-hydroxyquinoline after 20 mins by fluorescence spectrophotometry.

The target in data set [2] is T2, Amine oxidase [flavin-containing] B (Homo sapiens, UniProt P27338).
T2 sequence (P27338 whole entry): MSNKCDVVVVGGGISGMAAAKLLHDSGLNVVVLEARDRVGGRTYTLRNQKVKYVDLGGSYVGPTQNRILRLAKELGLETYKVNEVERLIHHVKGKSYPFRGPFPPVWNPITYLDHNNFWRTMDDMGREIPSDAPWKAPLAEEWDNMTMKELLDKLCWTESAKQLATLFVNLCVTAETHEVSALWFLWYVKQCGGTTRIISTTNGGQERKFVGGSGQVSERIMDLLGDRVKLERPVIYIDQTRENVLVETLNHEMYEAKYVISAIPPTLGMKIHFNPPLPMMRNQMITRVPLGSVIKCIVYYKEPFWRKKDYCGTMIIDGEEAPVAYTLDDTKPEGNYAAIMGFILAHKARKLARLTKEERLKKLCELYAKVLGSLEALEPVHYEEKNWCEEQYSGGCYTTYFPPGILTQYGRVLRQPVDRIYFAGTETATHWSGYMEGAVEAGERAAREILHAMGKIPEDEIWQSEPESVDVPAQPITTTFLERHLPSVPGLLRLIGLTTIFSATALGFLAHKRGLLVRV
Description: Inhibition of human recombinant MAOB using kynuramine as substrate assessed as formation of 4-hydroxyquinoline after 20 mins by fluorescence spectrophotometry.

The next data set is filed under the species Homo sapiens. Description: Selectivity index, ratio of IC50 for human recombinant MAOA to IC50 for human recombinant MAOB.
The target in data set [3] is T2, Amine oxidase [flavin-containing] B. Description: Reversible inhibition of human recombinant MAOB using kynuramine as substrate assessed as residual activity at 100 times IC50 preincubated for 30 mins followed by 100 fold dilution measured after 20 mins by fluorescence spectrophotometry relative to control. The method, boiled down:
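MAO-B was preincubated with inhibitor at 10× and 100× IC50 for 30 min, then diluted to 0.1× and 1× IC50. Residual activity was measured by fluorometry of 4-hydroxyquinoline from kynuramine and expressed as % of control. Irreversible reference inhibitor was at 10× IC50, diluted to 0.1× IC50.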

On to `O=C1NC(=O)c2cc(Sc3ccccc3)ccc21`, for which the IC50 in data set [1] was 8030 nM; in data set [2] it was 986 nM. Moreover, the Ratio IC50 in the data set filed under Homo sapiens turned out to be 8.1.
In the case of `O=C1NC(=O)c2cc(Sc3ccc(Br)cc3)ccc21`, the results for the IC50 in data set [1] and in data set [2] were 1010 nM and 364 nM, respectively. Besides, in the data set filed under Homo sapiens, the Ratio IC50 came to 2.8.
As for `O=C1NC(=O)c2cc(SCc3ccc(Cl)cc3)ccc21`, the IC50 in data set [1] is 506 nM; in data set [2], 5.6 nM. Further, the Ratio IC50 in the data set filed under Homo sapiens came to 90.
Consider `O=C1NC(=O)c2cc(SCc3ccccc3)ccc21`, for which the IC50 in data set [1] turned out to be 1920 nM; in data set [2] it was 4.5 nM. In addition, the Activity in data set [3] was 28%. Moreover, the Ratio IC50 in the data set filed under Homo sapiens was determined as 427.
Turning to `COc1ccc(CSc2ccc3c(c2)C(=O)NC3=O)cc1`, the concentration for half-maximal inhibition (IC50) in data set [1] turned out to be 1630 nM; in data set [2], 20 nM. The Ratio IC50 in the data set filed under Homo sapiens was found to be 82.
In the case of `CC(C)CCSc1ccc2c(c1)C(=O)NC2=O`, the IC50 was 380 nM in data set [1] and 15 nM in data set [2]. Besides, in the data set filed under Homo sapiens, the Ratio IC50 worked out at 26.
In the same order, the values of `O=C1NC(=O)c2cc(SC3CCCCC3)ccc21` are 1030 nM, 179 nM and 5.8.
Regarding `O=C1NC(=O)c2cc(SCCc3ccccc3)ccc21`, the half-maximal inhibitory concentration (IC50) in data set [1] was determined as 2270 nM; in data set [2] it was 30 nM. In the data set listed under Homo sapiens, the Ratio IC50 worked out at 76.
In the same order, the values of `O=C1NC(=O)c2cc(SCc3ccc(F)cc3)ccc21` are 958 nM, 6.8 nM and 141.
The like results for `O=C1NC(=O)c2cc(Sc3ccc(Cl)cc3)ccc21` were, in that order, 1680 nM, 457 nM and 3.7.
In the same order, the values of `O=C1NC(=O)c2cc(SCc3ccc(Br)cc3)ccc21` are 273 nM, 7.4 nM and 37.

As a reminder, the IC50 is the concentration that gives 50% inhibition.
